ChEMBL document CHEMBL1629485, “Lead identification of conformationally restricted β-lactam type combretastatin analogues: synthesis, antiproliferative activity and tubulin targeting effects” (Eur J Med Chem, 2010)

How the values were obtained:
MDA-MB-231 [1] = assay: Antiproliferative activity against estrogen receptor deficient human MDA-MB-231 cells after 72 hrs by MTT assay; assay type: functional, cell-based; details: MDA-MB-231, 72 h
Method in brief: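 MCF-7 grown in Eagle's MEM with 10% FBS, 2 mM L-glutamine, penicillin/streptomycin and 1% non-essential amino acids; MDA-MB-231 grown in DMEM with 10% FBS, 2 mM L-glutamine and penicillin/streptomycin. Seeded at 2.5 × 10⁴ cells/mL, 24 h at 37 °C. Ethanol-stock compound, 1 nM–100 μM, 72 h, ethanol 1% v/v vehicle. MTT at 1 mg/mL final, 2 h dark, 37 °C, DMSO solubilised. Viability vs untreated control. IC50 is mean of three experiments in triplicate.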

MDA-MB-231 [2] = assay: Cytotoxicity against estrogen receptor deficient human MDA-MB-231 cells assessed as LDH release at 10 uM; assay type: functional
Method in brief: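 After compound treatment, LDH was measured with a commercial LDH kit. Result is % cell lysis at 10 μM compound.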

MDA-MB-231 [3] = assay: Cell cycle arrest in estrogen receptor deficient human MDA-MB-231 cells assessed as accumulation at sub-G1 phase at 100 nM after 24 hrs using propidium iodide staining by flow cytometry relative to control; assay type: functional
Method in brief: (§1)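 MDA-MB-231 cells in DMEM with 10% FBS and 2 mM L-glutamine, seeded at 18 × 10⁴ cells/mL. Exposed to test agent at the stated final concentration, or to 1% (v/v) ethanol vehicle, for 24, 48 or 72 h. Harvested by scraping and centrifugation, then RNase A treatment and propidium iodide DNA staining for at least 30 min at 37 °C. 10,000 cells per sample read at 488 nm by flow cytometry; mean ± SD of three experiments.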

MDA-MB-231 [4] = assay: Cell cycle arrest in estrogen receptor deficient human MDA-MB-231 cells assessed as accumulation at sub-G1 phase at 1 uM after 24 hrs using propidium iodide staining by flow cytometry relative to control; assay type: functional; method in brief: as §1
MDA-MB-231 [5] = assay: Cell cycle arrest in estrogen receptor deficient human MDA-MB-231 cells assessed as accumulation at sub-G1 phase at 10 nM after 48 hrs using propidium iodide staining by flow cytometry relative to control; assay type: functional; method in brief: as §1
MDA-MB-231 [6] = assay: Cell cycle arrest in estrogen receptor deficient human MDA-MB-231 cells assessed as accumulation at sub-G1 phase at 100 nM after 72 hrs using propidium iodide staining by flow cytometry relative to control; assay type: functional; method in brief: as §1
MDA-MB-231 [7] = assay: Cell cycle arrest in estrogen receptor deficient human MDA-MB-231 cells assessed as accumulation at sub-G1 phase at 1 uM after 72 hrs using propidium iodide staining by flow cytometry relative to control; assay type: functional; method in brief: as §1
MDA-MB-231 [8] = assay: Cell cycle arrest in estrogen receptor deficient human MDA-MB-231 cells assessed as accumulation at sub-G1 phase at 10 uM after 72 hrs using propidium iodide staining by flow cytometry relative to control; assay type: functional; method in brief: as §1
MDA-MB-231 [9] = assay: Cell cycle arrest in estrogen receptor deficient human MDA-MB-231 cells assessed as accumulation at G1 phase at 10 nM after 24 hrs using propidium iodide staining by flow cytometry relative to control; assay type: functional; method in brief: as §1
MDA-MB-231 [10] = assay: Cell cycle arrest in estrogen receptor deficient human MDA-MB-231 cells assessed as accumulation at G1 phase at 1 uM after 24 hrs using propidium iodide staining by flow cytometry relative to control; assay type: functional; method in brief: as §1
MDA-MB-231 [11] = assay: Cell cycle arrest in estrogen receptor deficient human MDA-MB-231 cells assessed as accumulation at G1 phase at 10 uM after 24 hrs using propidium iodide staining by flow cytometry relative to control; assay type: functional; method in brief: as §1
MDA-MB-231 [12] = assay: Cell cycle arrest in estrogen receptor deficient human MDA-MB-231 cells assessed as accumulation at G1 phase at 10 nM after 48 hrs using propidium iodide staining by flow cytometry relative to control; assay type: functional; method in brief: as §1
MDA-MB-231 [13] = assay: Cell cycle arrest in estrogen receptor deficient human MDA-MB-231 cells assessed as accumulation at G1 phase at 10 uM after 48 hrs using propidium iodide staining by flow cytometry relative to control; assay type: functional; method in brief: as §1
MDA-MB-231 [14] = assay: Cell cycle arrest in estrogen receptor deficient human MDA-MB-231 cells assessed as accumulation at G1 phase at 1 uM after 72 hrs using propidium iodide staining by flow cytometry relative to control; assay type: functional; method in brief: as §1
MDA-MB-231 [15] = assay: Cell cycle arrest in estrogen receptor deficient human MDA-MB-231 cells assessed as accumulation at S phase at 100 nM after 24 hrs using propidium iodide staining by flow cytometry relative to control; assay type: functional; method in brief: as §1
MDA-MB-231 [16] = assay: Cell cycle arrest in estrogen receptor deficient human MDA-MB-231 cells assessed as accumulation at S phase at 10 nM after 48 hrs using propidium iodide staining by flow cytometry relative to control; assay type: functional; method in brief: as §1
MDA-MB-231 [17] = assay: Cell cycle arrest in estrogen receptor deficient human MDA-MB-231 cells assessed as accumulation at S phase at 100 nM after 72 hrs using propidium iodide staining by flow cytometry relative to control; assay type: functional; method in brief: as §1
MDA-MB-231 [18] = assay: Cell cycle arrest in estrogen receptor deficient human MDA-MB-231 cells assessed as accumulation at G2/M phase at 10 nM after 24 hrs using propidium iodide staining by flow cytometry relative to control; assay type: functional; method in brief: as §1
MDA-MB-231 [19] = assay: Cell cycle arrest in estrogen receptor deficient human MDA-MB-231 cells assessed as accumulation at G2/M phase at 1 uM after 24 hrs using propidium iodide staining by flow cytometry relative to control; assay type: functional; method in brief: as §1
MDA-MB-231 [20] = assay: Cell cycle arrest in estrogen receptor deficient human MDA-MB-231 cells assessed as accumulation at G2/M phase at 10 uM after 24 hrs using propidium iodide staining by flow cytometry relative to control; assay type: functional; method in brief: as §1
MDA-MB-231 [21] = assay: Cell cycle arrest in estrogen receptor deficient human MDA-MB-231 cells assessed as accumulation at G2/M phase at 10 nM after 48 hrs using propidium iodide staining by flow cytometry relative to control; assay type: functional; method in brief: as §1
MDA-MB-231 [22] = assay: Cell cycle arrest in estrogen receptor deficient human MDA-MB-231 cells assessed as accumulation at G2/M phase at 10 uM after 48 hrs using propidium iodide staining by flow cytometry relative to control; assay type: functional; method in brief: as §1
MDA-MB-231 [23] = assay: Cell cycle arrest in estrogen receptor deficient human MDA-MB-231 cells assessed as accumulation at G2/M phase at 10 nM after 72 hrs using propidium iodide staining by flow cytometry relative to control; assay type: functional; method in brief: as §1
MDA-MB-231 [24] = assay: Cell cycle arrest in estrogen receptor deficient human MDA-MB-231 cells assessed as accumulation at G2/M phase at 1 uM after 72 hrs using propidium iodide staining by flow cytometry relative to control; assay type: functional; method in brief: as §1
MDA-MB-231 [25] = assay: Cell cycle arrest in estrogen receptor deficient human MDA-MB-231 cells assessed as accumulation at G2/M phase at 10 uM after 72 hrs using propidium iodide staining by flow cytometry relative to control; assay type: functional; method in brief: as §1
MDA-MB-231 [26] = assay: Cell cycle arrest in estrogen receptor deficient human MDA-MB-231 cells assessed as appearance of polyploidy at 100 nM after 24 hrs using propidium iodide staining by flow cytometry relative to control; assay type: functional
Method in brief: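 MDA-MB-231 cells seeded at 18 × 10⁴ cells/mL and exposed to 1% (v/v) ethanol vehicle or compound at final concentrations (10 nM, 100 nM, 10 µM at all times; 1 µM also at 24 and 72 h). Cells harvested after 24, 48 or 72 h and treated with RNase A and propidium iodide for at least 30 min at 37 °C. 10,000 cells read at 488 nm by flow cytometry. Percent cells per phase reported, including polyploid; mean ± SD of three experiments.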

MDA-MB-231 [27] = assay: Cell cycle arrest in estrogen receptor deficient human MDA-MB-231 cells assessed as appearance of polyploidy at 10 nM after 48 hrs using propidium iodide staining by flow cytometry relative to control; assay type: functional; method in brief: as §1

COc1ccc(C2CC(=O)N2c2cc(OC)c(OC)c(OC)c2)cc1O (configuration not stated)
IC50 (MDA-MB-231 [1]): 54 nM | Activity (MDA-MB-231 [2]): 16% | Activity (MDA-MB-231 [3]): 4.88% | Activity (MDA-MB-231 [4]): 7.08% | Activity (MDA-MB-231 [5]): 11.57% | Activity (MDA-MB-231 [6]): 63.1% | Activity (MDA-MB-231 [7]): 50.53% | Activity (MDA-MB-231 [8]): 46.49% | Activity (MDA-MB-231 [9]): 48.33% | Activity (MDA-MB-231 [10]): 19.22% | Activity (MDA-MB-231 [11]): 29.3% | Activity (MDA-MB-231 [12]): 45.25% | Activity (MDA-MB-231 [13]): 14.44% | Activity (MDA-MB-231 [14]): 14.29% | Activity (MDA-MB-231 [15]): 6.05% | Activity (MDA-MB-231 [16]): 13.36% | Activity (MDA-MB-231 [17]): 5.34% | Activity (MDA-MB-231 [18]): 25.61% | Activity (MDA-MB-231 [19]): 63.16% | Activity (MDA-MB-231 [20]): 55.36% | Activity (MDA-MB-231 [21]): 23.71% | Activity (MDA-MB-231 [22]): 27.25% | Activity (MDA-MB-231 [23]): 17.68% | Activity (MDA-MB-231 [24]): 21.24% | Activity (MDA-MB-231 [25]): 21.81% | Activity (MDA-MB-231 [26]): 4.87% | Activity (MDA-MB-231 [27]): 6.1%
